Measurements reported in ChEMBL document CHEMBL1221219, “Selective blockade of 2-arachidonoylglycerol hydrolysis produces cannabinoid behavioral effects” (Nat Chem Biol, 2009).
Activity calls are given as the source filed them. The rule behind the calls is not given here.

Tests used:
[1] = target: T1, Diacylglycerol lipase-alpha (Homo sapiens) (UniProt Q9Y4D2); experiment: Inhibition of recombinant DAGLalpha expressed in HEK293 cells assessed as hydrolysis of 1-stearoyl-2-arachidonoyl-glycerol to 2-AG at 10 uM after 30 mins by LC-MS method; type: cell-based
T1 sequence (whole entry): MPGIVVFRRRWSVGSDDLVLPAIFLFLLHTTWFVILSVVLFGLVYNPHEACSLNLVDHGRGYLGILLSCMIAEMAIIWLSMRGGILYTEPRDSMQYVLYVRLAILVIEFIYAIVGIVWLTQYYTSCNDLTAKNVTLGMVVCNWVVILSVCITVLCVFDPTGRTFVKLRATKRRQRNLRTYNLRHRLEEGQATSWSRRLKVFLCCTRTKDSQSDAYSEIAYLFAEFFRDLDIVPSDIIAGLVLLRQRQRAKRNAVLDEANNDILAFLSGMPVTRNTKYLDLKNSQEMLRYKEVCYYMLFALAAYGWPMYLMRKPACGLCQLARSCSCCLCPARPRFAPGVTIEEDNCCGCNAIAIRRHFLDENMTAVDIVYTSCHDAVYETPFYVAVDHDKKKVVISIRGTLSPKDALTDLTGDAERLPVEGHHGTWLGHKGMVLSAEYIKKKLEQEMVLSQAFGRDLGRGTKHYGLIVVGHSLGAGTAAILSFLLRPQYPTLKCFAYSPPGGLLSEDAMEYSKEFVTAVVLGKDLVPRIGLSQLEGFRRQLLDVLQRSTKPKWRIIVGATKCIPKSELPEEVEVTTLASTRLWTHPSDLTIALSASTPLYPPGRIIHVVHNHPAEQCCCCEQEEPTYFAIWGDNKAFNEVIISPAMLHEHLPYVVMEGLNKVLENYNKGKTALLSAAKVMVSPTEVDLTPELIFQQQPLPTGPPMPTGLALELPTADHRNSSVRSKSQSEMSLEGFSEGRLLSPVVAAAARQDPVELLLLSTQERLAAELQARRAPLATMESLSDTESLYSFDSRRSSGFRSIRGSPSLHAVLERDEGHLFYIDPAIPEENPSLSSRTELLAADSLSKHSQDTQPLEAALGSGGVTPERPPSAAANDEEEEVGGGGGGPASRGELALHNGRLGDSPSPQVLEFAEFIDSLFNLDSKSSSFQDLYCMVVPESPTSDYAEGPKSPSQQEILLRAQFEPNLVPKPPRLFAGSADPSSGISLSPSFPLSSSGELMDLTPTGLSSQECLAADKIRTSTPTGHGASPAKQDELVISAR

Mus musculus [2] = experiment: Change in monoacylglycerol level in C57B1/6J mouse brain at 16 mg/kg, ip by LC-MS; type: functional, organism-based; parameters: dose 16 mg/kg
In short: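 Mice received 16 mg kg^-1 i.p. in 4:1 PEG300:Tween80 and were killed at 0.5, 1, 2, 4, 8 and 24 h. Brain lipids, including N-acylethanolamines, MAGs, free fatty acids and arachidonic acid, were measured by LC-MS.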

Mus musculus [3] = experiment: Change in palmitic acid in intraperitoneally dosed C57B1/6J mouse brain by LC-MS; type: functional, organism-based
In short: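 Male C57Bl/6J mice given 4, 8, 16 or 40 mg kg^-1 i.p. in 4:1 PEG300:Tween80 at 4 μl g^-1, or vehicle, and killed after 4 h. Whole-brain lipids were quantified by LC-MS.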

[4] = target: T2, Fatty-acid amide hydrolase 1 (Mus musculus) (UniProt O08914); details: C57B1/6J, Brain, Membrane, 10 uM
T2 sequence (whole entry): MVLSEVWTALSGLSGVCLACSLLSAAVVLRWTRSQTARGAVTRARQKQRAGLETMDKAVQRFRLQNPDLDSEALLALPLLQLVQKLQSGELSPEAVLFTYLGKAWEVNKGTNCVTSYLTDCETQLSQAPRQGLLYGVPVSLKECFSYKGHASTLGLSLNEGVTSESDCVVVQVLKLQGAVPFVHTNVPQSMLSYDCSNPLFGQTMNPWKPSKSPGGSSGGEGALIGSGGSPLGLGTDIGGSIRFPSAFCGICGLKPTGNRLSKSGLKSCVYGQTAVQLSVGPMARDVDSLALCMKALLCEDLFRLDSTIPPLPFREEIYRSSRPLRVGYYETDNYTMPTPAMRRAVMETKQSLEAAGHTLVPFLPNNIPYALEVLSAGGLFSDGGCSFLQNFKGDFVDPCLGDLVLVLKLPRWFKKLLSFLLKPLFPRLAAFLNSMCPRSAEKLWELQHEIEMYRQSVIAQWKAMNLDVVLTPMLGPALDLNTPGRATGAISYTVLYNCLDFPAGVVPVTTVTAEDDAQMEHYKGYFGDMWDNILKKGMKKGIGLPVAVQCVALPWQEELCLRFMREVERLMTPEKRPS

Mus musculus [5] = experiment: Inhibition of GPID in C57B1/6J mouse brain membrane at 16 mg/kg, ip after 4 hrs by competitive activity-based protein profiling-MudPIT method; type: functional, organism-based; parameters: dose 16 mg/kg
In short: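 After i.p. dosing in 4:1 PEG300:Tween80, male C57Bl/6J mice were killed at 4 h. Brain membrane proteomes from treated and vehicle mice were labelled with FP-biotin. Labelled proteins were enriched on avidin, digested on-bead with trypsin and analysed by multidimensional LC-MS. Proteins were identified by SEQUEST, and dosed samples were compared with vehicle.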

## O=C(Oc1ccc([N+](=O)[O-])cc1)N1CCC(C(O)(c2ccc3c(c2)OCO3)c2ccc3c(c2)OCO3)CC1
[1]
  inhibition: inactive
Mus musculus [2]
  Activity: inactive
Mus musculus [3]
  Activity: inactive
[4]
  inhibition: Active
Mus musculus [5]
  inhibition: inactive
